Data: ChEMBL document CHEMBL1921692 (J Med Chem, 2011)
Active and inactive are the calls of the source.

Legend:
[1] = biological target: T1, Growth hormone secretagogue receptor type 1 (Homo sapiens, UniProt Q92847); assay: Displacement of [125I-His9]-ghrelin from human GRLN receptor by radioligand binding assay
Method in brief: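 Competitive binding on isolated membranes expressing GRLN, with 125I-His-9 octanoylated ghrelin as radioligand.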

[2] = biological target: T1, Growth hormone secretagogue receptor type 1; assay: Agonist activity at human GRLN receptor expressed in HEK293 cells assessed as calcium binding by Ca2+ bioluminescence aequorin assay; format: functional, cell-based
Method in brief: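 HEK-293 cells expressing human GRLN. Ca2+ bioluminescence read out by aequorin. Duplicate samples, maximum tolerated interassay variability ±10%. Full agonism defined as maximal response >70% of that of octanoylated human ghrelin.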

[3] = Cmax in Sprague-Dawley rat at 8 mg/kg, po; format: ADME, organism-based; design: dose 8 mg/kg, route oral; conditions: in vivo
Method in brief: (§1)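 Male Sprague−Dawley rats (250 ± 20 g), 3 per compound in a single experiment, gavage 8 mg/kg in physiological saline. Blood taken at 12 time points over 6 h into K3EDTA tubes. Plasma stored at −20 °C, assayed by LC-MS/MS, noncompartmental analysis.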

[4] = AUC (0 to infinity) in Sprague-Dawley rat at 8 mg/kg, po; format: ADME, organism-based; design: time infinity, dose 8 mg/kg, route oral; conditions: plasma; method in brief: as §1
[5] = Elimination half life in Sprague-Dawley rat at 2 m/kg, iv; format: ADME, organism-based; conditions: in vivo, read-out: beta t1/2
[6] = Volume of distribution at steady state in Sprague-Dawley rat at 2 m/kg, iv; format: ADME, organism-based; conditions: in vivo, read-out: Vdss
[7] = Permeability across mucosal to serosal side in human Caco2 cells; format: ADME, cell-based; conditions: Caco-2, read-out: permeability
[8] = Permeability across serosal to mucosal side human Caco2 cells; format: ADME, cell-based; conditions: Caco-2, read-out: permeability
[9] = Drug metabolism in rat liver microsomes after 15 mins; format: ADME, Microsome; conditions: read-out: Drug metabolism
[10] = Half life in human liver microsomes; format: ADME, Microsome
Rattus norvegicus [11] = assay: Induction of gastric emptying in overnight-fasted iv dosed Wistar rat measured after 15 mins by […] analysis; format: functional, organism-based, Stomach
Method in brief: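 Overnight-fasted male Wistar rats (200 ± 20 g), N = 5 per point. Compound given IV in 9% 2-hydroxypropyl-β-cyclodextrin together with an oral 2% methylcellulose meal containing 0.05% phenol red (2 mL). Sacrifice 15 min later; phenol red left in stomach read at 560 nm. […] Metoclopramide positive control at 10 mg/kg IV.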

Rattus norvegicus [12] = assay: Induction of gastric emptying in overnight-fasted po dosed Wistar rat administered 30 mins prior methylcellulose meal by […] analysis; format: functional, organism-based; conditions: Stomach
[13] = Oral bioavailability in Sprague-Dawley rat at 8 mg/kg; conditions: in vivo
[14] = biological target: motilin receptor (Homo sapiens) (UniProt O43193); assay: Selectivity ratio of EC50 for human motilin receptor to EC50 for human GRLN receptor
[15] = biological target: T1, Growth hormone secretagogue receptor type 1; assay: Partial agonist activity at GRLN receptor at 3 uM by aequorin assay; format: functional
Method in brief: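 Aequorin Ca2+ bioluminescence in HEK-293 cells expressing human GRLN. Response at a 3 μM test concentration expressed relative to the maximal response to octanoylated human ghrelin.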

[16] = Clearance in Sprague-Dawley rat at 2 m/kg, iv; format: ADME, organism-based; conditions: in vivo
Cytochrome P450 3A4 = Cytochrome P450 3A4 (Homo sapiens, UniProt P08684); assay: Inhibition of human CYP3A4; format: ADME
Cytochrome P450 2D6 = Cytochrome P450 2D6 (Homo sapiens, UniProt P10635); assay: Inhibition of human CYP2D6; format: ADME
Cytochrome P450 2C9 = Cytochrome P450 2C9 (Homo sapiens, UniProt P11712); assay: Inhibition of human CYP2C9; format: ADME
Cytochrome P450 2C19 = Cytochrome P450 2C19 (Homo sapiens, UniProt P33261); assay: Inhibition of human CYP2C19; format: ADME
Cytochrome P450 1A2 = biological target: T2, Cytochrome P450 1A2 (Homo sapiens, UniProt P05177); assay: Inhibition of human CYP1A2; format: ADME
T2 sequence (P05177 whole entry): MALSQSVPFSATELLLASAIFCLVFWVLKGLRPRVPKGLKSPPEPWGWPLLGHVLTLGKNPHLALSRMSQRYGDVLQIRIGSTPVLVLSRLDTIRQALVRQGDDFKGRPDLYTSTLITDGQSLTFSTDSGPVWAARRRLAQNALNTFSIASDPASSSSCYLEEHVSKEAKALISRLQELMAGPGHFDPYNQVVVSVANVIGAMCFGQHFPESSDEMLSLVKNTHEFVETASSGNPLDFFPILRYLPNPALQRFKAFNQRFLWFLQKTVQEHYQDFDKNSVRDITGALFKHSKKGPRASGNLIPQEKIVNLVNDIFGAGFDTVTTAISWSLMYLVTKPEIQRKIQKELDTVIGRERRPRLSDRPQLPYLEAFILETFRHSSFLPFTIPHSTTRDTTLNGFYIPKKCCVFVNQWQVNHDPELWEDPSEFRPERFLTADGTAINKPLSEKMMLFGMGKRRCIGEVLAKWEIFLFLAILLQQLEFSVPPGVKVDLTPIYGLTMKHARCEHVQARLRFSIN

[17] = Cmax in cynomolgus monkey at 8 mg/kg, po; format: ADME, organism-based, Macaca fascicularis; design: dose 8 mg/kg, route oral; conditions: in vivo
[18] = Clearance in cynomolgus monkey at 0.5 mg/kg, iv; conditions: in vivo
Cynomolgus monkey [19] = assay: Oral bioavailability in cynomolgus monkey at […]; conditions: in vivo
Cynomolgus monkey [20] = assay: AUC (0 to infinity) in cynomolgus monkey at […], po; conditions: in vivo
[21] = Elimination half life in cynomolgus monkey at 0.5 mg/kg, iv; conditions: in vivo, read-out: beta t1/2
[22] = Volume of distribution at steady state in cynomolgus monkey at 0.5 mg/kg, iv; conditions: in vivo, read-out: Vdss
Salmonella typhimurium = assay: Induction of mutagenicity in Salmonella Typhimurium up to 5000 ug/plate by Ames test; format: toxicity, organism-based; conditions: salmonella enterica subsp. enterica serovar typhimurium
Method in brief: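 Ames test run up to 5000 μg/plate.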

[23] = Dissociation constant, pKa of the compound; format: physicochemical
[24] = Drug excretion in Sprague-Dawley rat assessed as unchanged recovery in feces at 6 mg/kg, iv measured after 30 mins; conditions: faeces

T1 sequence (Q92847 whole entry): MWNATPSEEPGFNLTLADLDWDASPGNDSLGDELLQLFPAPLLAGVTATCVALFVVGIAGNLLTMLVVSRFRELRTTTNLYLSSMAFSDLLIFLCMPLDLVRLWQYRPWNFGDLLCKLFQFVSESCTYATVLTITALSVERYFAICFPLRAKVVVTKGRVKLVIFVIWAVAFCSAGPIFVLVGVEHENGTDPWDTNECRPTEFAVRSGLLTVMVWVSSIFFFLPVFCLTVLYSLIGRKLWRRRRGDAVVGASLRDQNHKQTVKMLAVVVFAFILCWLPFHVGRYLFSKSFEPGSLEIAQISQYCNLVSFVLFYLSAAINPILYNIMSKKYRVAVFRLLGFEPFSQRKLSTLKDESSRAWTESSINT
Sequence of Cytochrome P450 2C9 (P11712 whole entry): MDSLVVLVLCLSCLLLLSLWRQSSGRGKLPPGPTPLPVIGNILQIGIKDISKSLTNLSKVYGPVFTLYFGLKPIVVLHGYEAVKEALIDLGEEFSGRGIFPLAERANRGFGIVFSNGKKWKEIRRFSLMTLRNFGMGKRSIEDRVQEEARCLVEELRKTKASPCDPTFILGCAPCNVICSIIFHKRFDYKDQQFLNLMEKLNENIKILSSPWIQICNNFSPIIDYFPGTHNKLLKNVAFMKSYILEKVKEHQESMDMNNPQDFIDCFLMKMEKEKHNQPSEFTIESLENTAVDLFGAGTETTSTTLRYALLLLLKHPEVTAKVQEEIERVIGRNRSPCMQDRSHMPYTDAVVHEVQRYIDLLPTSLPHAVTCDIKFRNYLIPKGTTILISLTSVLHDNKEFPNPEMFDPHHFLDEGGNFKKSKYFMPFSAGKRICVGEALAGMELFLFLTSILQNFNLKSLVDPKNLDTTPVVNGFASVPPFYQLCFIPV
Sequence of Cytochrome P450 2D6 (P10635 whole entry): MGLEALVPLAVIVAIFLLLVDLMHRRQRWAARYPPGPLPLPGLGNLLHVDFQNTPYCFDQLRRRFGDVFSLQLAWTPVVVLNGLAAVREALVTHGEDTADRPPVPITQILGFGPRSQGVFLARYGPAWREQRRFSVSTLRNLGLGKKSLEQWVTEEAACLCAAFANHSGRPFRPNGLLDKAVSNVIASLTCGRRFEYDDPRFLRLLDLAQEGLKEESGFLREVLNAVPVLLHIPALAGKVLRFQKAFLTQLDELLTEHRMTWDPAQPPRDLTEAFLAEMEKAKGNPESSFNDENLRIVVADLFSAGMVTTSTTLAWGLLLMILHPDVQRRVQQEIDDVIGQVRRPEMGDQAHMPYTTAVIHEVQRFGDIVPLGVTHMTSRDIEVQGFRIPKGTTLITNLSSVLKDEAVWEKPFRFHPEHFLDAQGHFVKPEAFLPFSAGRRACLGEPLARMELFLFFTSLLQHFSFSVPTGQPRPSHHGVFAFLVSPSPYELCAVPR
Sequence of Cytochrome P450 2C19 (P33261 whole entry): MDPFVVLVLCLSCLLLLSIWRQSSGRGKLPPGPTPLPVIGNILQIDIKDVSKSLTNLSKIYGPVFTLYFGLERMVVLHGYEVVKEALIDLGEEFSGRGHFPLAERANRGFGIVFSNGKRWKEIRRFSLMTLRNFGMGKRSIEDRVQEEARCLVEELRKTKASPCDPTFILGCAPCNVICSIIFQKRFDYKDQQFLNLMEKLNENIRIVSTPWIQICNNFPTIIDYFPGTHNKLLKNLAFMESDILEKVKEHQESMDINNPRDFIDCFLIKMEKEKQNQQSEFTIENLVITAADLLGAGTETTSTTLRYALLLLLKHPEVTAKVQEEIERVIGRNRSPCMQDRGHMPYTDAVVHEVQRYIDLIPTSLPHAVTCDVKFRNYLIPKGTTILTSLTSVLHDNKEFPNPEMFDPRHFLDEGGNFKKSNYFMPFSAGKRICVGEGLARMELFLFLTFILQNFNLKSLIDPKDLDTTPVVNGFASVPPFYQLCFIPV
Sequence of Cytochrome P450 3A4 (P08684 whole entry): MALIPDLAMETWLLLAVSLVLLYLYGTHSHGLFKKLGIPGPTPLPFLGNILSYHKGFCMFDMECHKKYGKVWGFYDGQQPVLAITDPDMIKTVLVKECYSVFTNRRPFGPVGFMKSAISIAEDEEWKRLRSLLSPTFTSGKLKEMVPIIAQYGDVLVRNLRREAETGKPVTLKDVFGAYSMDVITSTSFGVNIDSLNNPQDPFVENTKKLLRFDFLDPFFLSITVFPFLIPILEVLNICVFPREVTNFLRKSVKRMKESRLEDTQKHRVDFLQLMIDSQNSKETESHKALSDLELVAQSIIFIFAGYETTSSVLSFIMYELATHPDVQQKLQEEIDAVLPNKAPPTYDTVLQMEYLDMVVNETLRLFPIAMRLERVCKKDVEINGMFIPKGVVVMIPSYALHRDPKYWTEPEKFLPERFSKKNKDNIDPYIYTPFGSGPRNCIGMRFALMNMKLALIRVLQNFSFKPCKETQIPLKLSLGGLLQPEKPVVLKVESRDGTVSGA

Ki [1] [nM] | EC50 [2] [nM] | Cmax [3] [nM] | AUC(0-inf) [4] [µM·h] | half-life [5] [min] | Vd [6] [L/kg] | Papp A→B [7] [×10⁻⁶ cm/s] | Papp B→A [8] [×10⁻⁶ cm/s] | metabolised at […] [9] [%] | half-life [10] [min] | EC50 (Rattus norvegicus [11]) [mg/kg] | bioavailability [13] [%] | IC50 (Cytochrome P450 3A4) [nM] | IC50 (Cytochrome P450 2D6) [nM] | IC50 (Cytochrome P450 2C9) [nM] | IC50 (Cytochrome P450 2C19) [nM] | IC50 (Cytochrome P450 1A2) [nM] | Cmax [17] [nM] | F (Cynomolgus monkey [19]) [%] | SMILES | Activity (Rattus norvegicus [12]) | also measured
0.35 | 20 | 60 | 0.0585 | 33 | 3.2 | 14 | 15 | 86 | 5 | 0.39 | 3 | – | – | – | – | – | – | – | CC[C@H](C)[C@@H]1NCCOc2ccccc2CCCNC(=O)[C@@H](Cc2ccc(Cl)cc2)NC(=O)[C@@H](C)N(C)C1=O | inactive | –
– | – | – | – | – | – | – | – | – | – | 0.04 | – | – | – | – | – | – | – | – | CCCCCCCC(=O)OC[C@H](NC(=O)CNC(=O)[C@@H](N)CCCNC(=N)N)C(=O)N[C@@H](CO)C(=O)N[C@@H](Cc1ccccc1)C(=O)N[C@@H](CC(C)C)C(=O)N[C@@H](CO)C(=O)N1CCC[C@H]1C(=O)N[C@@H](CCC(=O)O)C(=O)N[C@@H](Cc1cnc[nH]1)C(=O)N[C@@H](CCC(N)=O)C(=O)N[C@@H](CCCCN)C(=O)N[C@@H](C)C(=O)N[C@@H](CCC(N)=O)C(=O)N[C@@H](CCC(N)=O)C(=O)N[C@@H](CCCNC(=N)N)C(=O)N[C@@H](CCCCN)C(=O)N[C@@H](CCC(=O)O)C(=O)N[C@@H](CO)C(=O)N[C@@H](CCCCN)C(=O)N[C@@H](CCCCN)C(=O)N1CCC[C@H]1C(=O)N1CCC[C@H]1C(=O)N[C@@H](C)C(=O)N[C@@H](CCCCN)C(=O)N[C@@H](CC(C)C)C(=O)N[C@@H](CCC(N)=O)C(=O)N1CCC[C@H]1C(=O)O [GHRELIN] | inactive | –
86 | 134 | – | – | – | – | – | – | – | – | – | – | – | – | – | – | – | – | – | CCC[C@@H]1NCCOc2ccccc2/C=C/CNC(=O)[C@@H](Cc2ccccc2)NC(=O)CN(C)C1=O | – | Ratio EC50 [14]: > 100
12 | – | – | – | – | – | – | – | – | – | – | – | – | – | – | – | – | – | – | C[C@@H]1C(=O)N[C@H](Cc2ccc(F)cc2)C(=O)NCCCc2ccccc2OC(C)(C)CN[C@@H](C2CC2)C(=O)N1C | – | Activity [15]: 40%
2.6 | 27 | 900 | 1.67 | 44 | 1.8 | 19.8 | 12.5 | 54 | 41 | 1.2 | 36 | 1200 | 31000 | > 100000 | > 100000 | > 100000 | 90 | 7 | C[C@@H]1C(=O)N[C@H](Cc2ccc(F)cc2)C(=O)NCCCc2ccc(F)cc2OCCN[C@@H](C2CC2)C(=O)N1C | – | clearance [16]: 28 mL/min/kg; clearance [18]: 20 mL/min/kg; AUC (Cynomolgus monkey [20]): 10.3 µM·min; half-life [21]: 29 min; Vd [22]: 0.66 L/kg
16 | 29 | 390 | 1.37 | – | – | 15 | 14 | 68 | – | 0.91 | 24 | 2400 | 84000 | 66000 | > 100000 | > 100000 | 1400 | 24 | C[C@@H]1CN[C@@H](C2CC2)C(=O)N(C)[C@H](C)C(=O)N[C@H](Cc2ccc(F)cc2)C(=O)NCCCc2ccccc2O1.Cl.O [ULIMORELIN HYDROCHLORIDE] | – | Activity (Salmonella typhimurium): Non-toxic; pKa [23]: 7.17; AUC (Cynomolgus monkey [20]): 75.4 µM·min; dose excreted at 0.5 h [24]: 95%
